Screening results from PubChem BioAssay.
CHO parental Ca: ATP-evoked calcium signal inhibitors, parental CHO, primary screen, counter-screen for OX1R antagonist project, cell-based, fluorescence, Fluo-8 calcium dye | inhibition, % at 5.6 µM | parental CHO-K1, ATP-induced calcium, Fluo-8 fluorescence | AID 463079, 2010 | 330,000 compounds, 0.63% hits;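 active = inhibition above that plate's mean sample inhibition plus 3 SD, cut at about 26% in these data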
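Assay system – parental CHO cells · Reagent – ATP stimulus · Detection – intracellular calcium via Fluo-8 no-wash fluorescent dye · Evaluation – percent inhibition of ATP-evoked calcium rise, normalized to controls · Controls – ATP wells versus no-ATP DMSO wells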
OX1R antag-1: antagonists of human orexin 1 receptor (OX1R) | OX1R-expressing cells, FRET antagonist read-out | AID 485270, 2010 | Orexin/Hypocretin receptor type 1 (Homo sapiens), O43613 | 330,000 compounds, 1.8% hits | inhibition, % at 6.6 µM; in the data active = inhibition mostly above about 38%, no sharp cut-off; inactive = mostly below about 40%
OX1R antag-2: OX1R (HCRTR1) antagonists, primary screen, fluorescence, CHO/OX1R cells, Fluo-8 calcium, orexin A | Orexin/Hypocretin receptor type 1 (Homo sapiens), O43613 | Fluo-8 calcium fluorescence | inhibition, % at 5 µM | 330,000 compounds, 0.43% hits | AID 434989, 2010;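 active = inhibition above its plate's threshold, mean inhibition of all tested compounds on the plate plus 3 SD, cut at about 37% in these data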
NTR1 agonist: agonists of human NTR1, primary screen, imaging, U2OS cells, beta-arrestin-GFP, high content; Neurotensin receptor type 1 (Homo sapiens), P30989; NTR1-U2OS beta-arrestin-GFP spot imaging, agonist mode; activation, % at 20 µM; 330,000 compounds, 0.17% hits;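 active = activation at or above 40% of the spot to cytoplasm intensity ratio, with at least 20 cells analyzed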
Target sequence (P30989 whole entry, looked up): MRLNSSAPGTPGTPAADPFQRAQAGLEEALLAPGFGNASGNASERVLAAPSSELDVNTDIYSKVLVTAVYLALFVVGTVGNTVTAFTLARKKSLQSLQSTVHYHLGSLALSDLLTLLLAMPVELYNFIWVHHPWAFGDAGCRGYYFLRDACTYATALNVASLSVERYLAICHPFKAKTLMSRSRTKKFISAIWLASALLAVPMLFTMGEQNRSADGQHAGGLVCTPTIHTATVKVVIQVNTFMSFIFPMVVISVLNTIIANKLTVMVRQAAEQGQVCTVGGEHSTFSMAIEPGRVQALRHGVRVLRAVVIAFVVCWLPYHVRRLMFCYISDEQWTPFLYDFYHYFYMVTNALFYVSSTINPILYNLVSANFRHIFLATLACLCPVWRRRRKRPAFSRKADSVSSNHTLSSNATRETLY
TAAR1 ag: human TAAR1 agonists, primary screen, Fluo-8 calcium fluorescence, CHO RD-HGA16 cells; Trace amine-associated receptor 1 (Homo sapiens), Q96RJ0; vehicle wells 0%, saturating PEA agonist 100%; activation, % at 3 µM; 360,000 compounds, 0.99% hits; AID 624467, 2012;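 active = activation above the mean activation of all test compounds in the run plus 3 SD, cut at about 38% in these data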
Target sequence (Q96RJ0 whole entry, looked up): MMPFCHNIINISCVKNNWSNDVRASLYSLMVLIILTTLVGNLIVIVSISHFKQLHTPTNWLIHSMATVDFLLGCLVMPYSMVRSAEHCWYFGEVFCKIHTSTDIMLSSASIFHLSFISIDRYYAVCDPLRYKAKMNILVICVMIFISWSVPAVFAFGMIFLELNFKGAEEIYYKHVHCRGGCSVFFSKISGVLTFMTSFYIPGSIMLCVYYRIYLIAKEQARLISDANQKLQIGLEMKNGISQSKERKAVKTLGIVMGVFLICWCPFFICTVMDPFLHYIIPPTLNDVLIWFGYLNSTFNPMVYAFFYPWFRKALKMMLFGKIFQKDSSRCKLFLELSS
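System: CHO-derived RD-HGA16 cells with stable Gα16 and human TAAR1 / Times: 17-24 h plating, Fluo-8 75 min 37 °C, 30 min RT / Technique: calcium-sensitive Fluo-8 signal, excitation 470-495, emission 515-575 nm / Measure: % activation relative to PEA EC100 response / Benchmarks: DMSO and PEA EC100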
TAAR1 antag: human TAAR1 antagonists, primary screen, Fluo-8 calcium fluorescence, CHO RD-HGA16 cells | antagonist | inhibition, % at 3 µM | 360,000 compounds, 1.5% hits;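 active = inhibition above a per-plate cutoff, the mean inhibition of test compounds on that plate plus 3 SD, cut at about 49% in these data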
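System: RD-HGA16 CHO cells with stable hTAAR1 and Gα16 | Probe or stimulus: EC80 β-phenethylamine stimulus | Dosing: 3 µM, single point | Times: Dye loading 75 min at 37 °C, then 30 min room temperature | Measured by: Fluo-8 calcium-sensitive fluorescence | Read-out basis: % inhibition of agonist calcium response | Replicates: n of 1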
TAAR1 ag confirm: human TAAR1 agonists, retest of hits, confirmation, Fluo-8 calcium fluorescence, CHO RD-HGA16 cells; shares compounds with TAAR1 ag; activation, % at 3 µM; scaled: DMSO 0%, maximal phenethylamine 100%; 2,400 compounds, 82% hits; AID 651783, 2012;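 active = activation above a cutoff set at the run's mean compound activation plus 3 SD, cut at about 39% in these data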
Ga16 ag counter: nonselective calcium mobilization agonists, CHO-Ga16 cells, counter-screen for hTAAR1 agonist project, cell-based, fluorescence, CHO-Ga16 parental line. activation, % at 3 µM. AID 651787, 2012. shares compounds with TAAR1 ag. Fluo-8 calcium fluorescence; normalized to maximal ATP response, DMSO zero. 2,400 compounds, 50% hits;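 active = activation above the run cutoff, the mean activation over all tested wells plus 3 SD, cut at about 12% in these data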
TAAR1 desensitize: TAAR1 desensitization by agonist hits, confirmation, counter-screen for TAAR1 agonist project, cell-based, fluorescence, tachyphylaxis; inhibition, % at 3 µM; shares compounds with TAAR1 ag; AID 651951, 2012; 2,400 compounds, 46% hits; CHO RD-HGA16 hTAAR1, Fluo-8 calcium, beta-PEA response inhibition;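 active = inhibition above the run cutoff, the mean inhibition of all test compounds plus 3 SD, cut at about 49% in these data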;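 note: beta-PEA stimulus applied at its EC80; loss of beta-PEA calcium signal after compound pretreatment read as receptor desensitization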
Ga16 antag count: inhibition of ATP-evoked calcium response in CHO-Ga16 cells, counter-screen for TAAR1 agonist project, cell-based, fluorescence. shares compounds with TAAR1 ag. CHO-Ga16 ATP-induced calcium, Fluo-8 fluorescence. inhibition, % at 3 µM. 2,400 compounds, 39% hits. AID 651952, 2012;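 active = inhibition above the plate's mean compound inhibition plus 3 SD, computed per plate, cut at about 22% in these data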
Large screens that a line does not name were inactive (follow-up assays come after a bar, where shown). Only some compounds are listed: those with a hit (about 4% of all), similar ones and a draw of the others.

C[C@@H]1ON(C)[C@H]2C[C@H]3c4[nH]c5c(-c6cccc(F)c6)cccc5c4CCN3C(=O)[C@@H]12	none (no result: CHO parental Ca, OX1R antag-1, OX1R antag-2, NTR1 agonist)
CCN1CCN(C(=O)/C(=C/c2cccs2)NC(=O)c2ccc(C)c(C)c2)CC1	none
Cc1cc(=O)[nH]c(SCC(=O)N2CCCC(C)C2)n1 (stereo unspecified)	TAAR1 ag 75.4 | TAAR1 ag confirm 38.7 | Ga16 ag counter inactive | TAAR1 desensitize inactive | Ga16 antag count inactive
Cc1cc(C)n(C(=O)c2cccc([N+](=O)[O-])c2)n1	none
Cc1ccc(C(=O)N/C(=C/c2ccc(N(C)C)cc2)C(=O)NCC2CCCO2)cc1 (stereo unspecified)	none
NC(=O)C1CC(=O)N(c2ccc(OCc3c(Cl)cccc3Cl)cc2)C1 (stereo unspecified)	TAAR1 ag 44.3 | TAAR1 ag confirm inactive | Ga16 ag counter 15.0 | TAAR1 desensitize inactive | Ga16 antag count inactive
COc1ccc2cc(C(c3nnnn3CCc3ccccc3)N3CCCC(C)C3)c(=O)[nH]c2c1 (stereo unspecified)	TAAR1 ag 53.9 | TAAR1 ag confirm 58.5 | Ga16 ag counter inactive | TAAR1 desensitize inactive | Ga16 antag count inactive
Cc1nc2ccc(Br)cc2c(=O)n1Cc1cccs1	none
Cc1ccc(Nc2nc(N)nc(CN3CCc4ccccc4C3)n2)cc1	TAAR1 ag 52 | TAAR1 ag confirm 69 | Ga16 ag counter inactive | TAAR1 desensitize inactive | Ga16 antag count inactive
CC1=C(C(=O)N(C(C)C)C(C)C)CC(CC(=O)NCc2cccs2)C(=O)N1Cc1ccc(C(C)(C)C)cc1 (stereo unspecified)	none (no result: CHO parental Ca, OX1R antag-1, OX1R antag-2, NTR1 agonist)
CC(=O)c1c(C)[nH]c(C(=O)OCC(=O)NCCC2=CCCCC2)c1C	none
CCN(CC)CCNC(=O)c1ccc(NC(=O)c2cccc(S(=O)(=O)N3CCc4ccccc43)c2)cc1	TAAR1 ag 60.3 (no result: CHO parental Ca, OX1R antag-1, OX1R antag-2) | TAAR1 ag confirm 59.5 | Ga16 ag counter inactive | TAAR1 desensitize inactive | Ga16 antag count inactive
C/C(=N\NC(=O)c1ccncc1)c1cccc(NC(=O)c2ccc(Cl)s2)c1	none (no result: CHO parental Ca, OX1R antag-1, OX1R antag-2)
CN(C)c1ccc(/C=C2\SC(=S)N(Nc3ncc(C(F)(F)F)cc3Cl)C2=O)cc1	CHO parental Ca 75.8, OX1R antag-2 100.3, TAAR1 ag 122.6, TAAR1 antag 87.3 | TAAR1 ag confirm 76.1 | Ga16 ag counter 121.6 | TAAR1 desensitize 77.2 | Ga16 antag count 90.2
CCOC(=O)C1CSCCS(=O)(=O)N1Cc1ccc(C)cc1 (stereo unspecified)	none (no result: CHO parental Ca, OX1R antag-1, OX1R antag-2, NTR1 agonist)
Cc1ccc(CN2CCCN(Cc3c(F)cccc3Cl)S2(=O)=O)cc1	none
CCCN1C(=O)/C(=C\C=C2\N(CC)c3ccccc3C2(C)C)SC1=S	TAAR1 ag 69, TAAR1 antag 65 (no result: CHO parental Ca, OX1R antag-1, OX1R antag-2, NTR1 agonist) | TAAR1 ag confirm 50 | Ga16 ag counter 66 | TAAR1 desensitize 73 | Ga16 antag count 82
CC1CCC(C(C)C)C(OC(=O)COC(=O)c2ccc(N)cc2)C1 (stereo unspecified)	none
CC(C)C[C@H](NC(=O)N1CC(=O)Nc2ccccc21)C(=O)N[C@H](Cc1c[nH]c2ccccc12)C(=O)O	none
CCC(C)NC(=O)c1cccc(OCc2c(C)noc2C)c1 (stereo unspecified)	none
CCCn1c(NC(=O)C2COc3ccccc3O2)nc2ccccc21 (stereo unspecified)	TAAR1 ag 50.9, TAAR1 antag 48.7 | TAAR1 ag confirm inactive | Ga16 ag counter inactive | TAAR1 desensitize inactive | Ga16 antag count inactive
O=[n+]1c2c(n([O-])c3c1CCCC3)CCCC2	none
CCCCCc1cc(=O)c2ccccc2o1	none
CC1=NN(c2ccccc2)C(=O)/C1=C\C=C1/N(C)c2ccccc2C1(C)C	CHO parental Ca 28, OX1R antag-2 42, TAAR1 ag 84, TAAR1 antag 50 | TAAR1 ag confirm 67 | Ga16 ag counter 45 | TAAR1 desensitize 57 | Ga16 antag count 49
COc1ccc(NC(=O)Cn2c(=O)oc3cc(S(=O)(=O)N4CCCC4)ccc32)cc1	none
CCCCCCCCN1C(=O)[C@@H](CC(=O)N2CCOCC2)C[C@@]2(C(=O)OC)C1=C[C@H](C1CCCC1)O[C@@H]2C	none (no result: CHO parental Ca, OX1R antag-1, OX1R antag-2, NTR1 agonist)
O=C(Nc1ccc([N+](=O)[O-])cn1)C1CC1	none
O=C(NCc1ccccc1)C1CCCN1S(=O)(=O)c1ccc(Cl)cc1 (stereo unspecified)	none
OC(c1cc(-c2ccc(C(F)(F)F)cc2)nc(C(F)(F)F)c1)C1CCCCN1 (stereo unspecified)	TAAR1 ag 82 | TAAR1 ag confirm 82 | Ga16 ag counter 62 | TAAR1 desensitize 69 | Ga16 antag count 70
Cc1cc(Br)c2nc(-c3ccc(Cl)cc3)c(Cc3cccc(Cl)c3)n2c1	none (no result: CHO parental Ca, OX1R antag-1, OX1R antag-2, NTR1 agonist)
N#C/C(=C\c1cccs1)C(=O)c1ccccc1Cl	TAAR1 ag 58.7, TAAR1 antag 53.9 | TAAR1 ag confirm 52.8 | Ga16 ag counter 32.6 | TAAR1 desensitize 72.0 | Ga16 antag count 59.0
CC1=C(C(=O)N(C(C)C)C(C)C)CC(CC(=O)NCCN2CCOCC2)C(=O)N1Cc1ccccc1 (stereo unspecified)	none (no result: CHO parental Ca, OX1R antag-1, OX1R antag-2, NTR1 agonist)
COC(=O)[C@]12C[C@H](CC(=O)N3CCOCC3)C(=O)N(Cc3ccccc3)C1=C[C@H](C(C)C)O[C@@H]2C1CC1	none (no result: CHO parental Ca, OX1R antag-1, OX1R antag-2, NTR1 agonist)
Cc1ccccc1Cn1nnc(C(=O)Nc2cccc(C)c2C)c1N	TAAR1 ag 66 | TAAR1 ag confirm 79 | Ga16 ag counter 31 | TAAR1 desensitize inactive | Ga16 antag count inactive
c1ccc2c(-c3ccc(OCCN4CCCCC4)cc3)c(-c3ccsc3)sc2c1	TAAR1 ag 47.1 | TAAR1 ag confirm 49.1 | Ga16 ag counter 25.3 | TAAR1 desensitize 50.7 | Ga16 antag count 42.6
